{"data": "Measured values pooled from the literature", "SLC6A3": "Sodium-dependent dopamine transporter (SLC6A3, Homo sapiens, UniProt Q01959)", "CA12": "Carbonic anhydrase 12 (CA12, Homo sapiens, UniProt O43570)", "DRD3": "D(3) dopamine receptor (DRD3, Homo sapiens, UniProt P35462)"}
{"target": "SLC6A3", "observed": "ligand displacement", "method": "radioligand", "quantity": "Ki", "result": "1400 nM", "SMILES": "CCOC(=O)[C@@]12C[C@@H]1[C@@H](n1cnc3c(Nc4ccccc4)nc(C#Cc4ccc(Cl)s4)nc31)[C@H](O)[C@@H]2O"}
{"target": "CA12", "observed": "enzyme activity", "mode": "inhibitor", "method": "stopped-flow", "quantity": "Ki", "result": "1650 nM", "SMILES": "COc1ccc(OC(=O)c2ccc(=O)oc2)cc1"}
{"target": "Taste receptor type 2 member 16 (TAS2R16, Homo sapiens, UniProt Q9NYV7)", "observed": "inositol phosphate", "mode": "agonist", "method": "TR-FRET", "quantity": "EC50", "result": "13000 µM", "SMILES": "OCc1ccccc1O[C@@H]1O[C@H](CO)[C@@H](O)[C@H](O)[C@H]1O"}
{"target": "SLC6A3", "observed": "ligand displacement", "method": "radioligand", "quantity": "EC50", "result": "0.97 µM", "SMILES": "CCOC(=O)[C@@]12C[C@@H]1[C@@H](n1cnc3c(NCCO)nc(C#Cc4ccc(Cl)s4)nc31)[C@H](O)[C@@H]2O"}
{"target": "DRD3", "observed": "β-arrestin recruitment", "mode": "antagonist", "quantity": "IC50", "result": "5.1 µM", "SMILES": "Cc1[nH]c(C)c(S(=O)(=O)Nc2ccc(C(F)(F)F)c(Cl)c2)c1C(=O)N1CC[C@@H](F)C1"}
{"target": "SLC6A3", "observed": "ligand displacement", "method": "radioligand", "quantity": "Ki", "result": "940 nM", "SMILES": "CCOC(=O)[C@@]12C[C@@H]1[C@@H](n1cnc3c(NCc4cccc(Cl)c4)nc(C#Cc4ccc(Cl)s4)nc31)[C@H](O)[C@@H]2O"}
{"target": "DRD3", "observed": "β-arrestin recruitment", "mode": "antagonist", "quantity": "IC50", "result": "13 µM", "SMILES": "Cc1[nH]c(C)c(S(=O)(=O)Nc2ccc(C3CC3)c(Cl)c2)c1C(=O)N1CCC(F)(F)C1"}
{"target": "SLC6A3", "observed": "ligand displacement", "method": "radioligand", "quantity": "Ki", "result": "890 nM", "SMILES": "OC[C@@]12C[C@@H]1[C@@H](n1cnc3c(NCCCCCCc4ccccc4)nc(I)nc31)[C@H](O)[C@@H]2O"}
{"target": "DRD3", "observed": "G protein activation", "mode": "antagonist", "method": "BRET", "quantity": "IC50", "result": "14.3 µM", "SMILES": "Cc1[nH]c(C)c(S(=O)(=O)Nc2ccc(C(=O)C(F)(F)F)c(Cl)c2)c1C(=O)N1CCC(F)(F)C1"}
{"target": "SLC6A3", "observed": "ligand displacement", "method": "radioligand", "quantity": "Ki", "result": "1900 nM", "SMILES": "CCOC(=O)[C@@]12C[C@@H]1[C@@H](n1ccc3c(NCCCCCc4ccccc4)nc(C#Cc4ccccc4)nc31)[C@H](O)[C@@H]2O"}
{"target": "CA12", "observed": "enzyme activity", "mode": "inhibitor", "method": "stopped-flow", "quantity": "Ki", "result": "55800 nM", "SMILES": "O=C(OCc1cn(-c2ccccc2)nn1)c1ccc(=O)oc1"}
{"target": "DRD3", "observed": "G protein activation", "mode": "antagonist", "method": "BRET", "quantity": "IC50", "result": "4.6 µM", "SMILES": "Cc1[nH]c(C)c(S(=O)(=O)Nc2ccc(C(F)(F)F)c(Cl)c2)c1C(=O)N(C)CC(F)(F)F"}
{"target": "CA12", "observed": "enzyme activity", "mode": "inhibitor", "method": "stopped-flow", "quantity": "Ki", "result": "61200 nM", "SMILES": "O=C(NCc1cn(-c2ccc(Cl)cc2)nn1)c1ccc(=O)oc1"}
{"target": "SLC6A3", "observed": "ligand displacement", "method": "radioligand", "quantity": "Ki", "result": "1200 nM", "SMILES": "N#CC[C@@]12C[C@@H]1[C@@H](n1cnc3c(NCc4cccc(Cl)c4)nc(C#Cc4ccc(Cl)s4)nc31)[C@H](O)[C@@H]2O"}
{"target": "CA12", "observed": "enzyme activity", "mode": "inhibitor", "method": "stopped-flow", "quantity": "Ki", "result": "62800 nM", "SMILES": "O=C(OCc1cn(-c2ccc([N+](=O)[O-])cc2)nn1)c1ccc(=O)oc1"}
{"target": "DRD3", "observed": "G protein activation", "mode": "antagonist", "method": "BRET", "quantity": "IC50", "result": "29 µM", "SMILES": "Cc1[nH]c(C)c(S(=O)(=O)Nc2ccc(C(F)(F)F)c(Cl)c2)c1C(=O)N1CCN(C(=O)OC(C)(C)C)CC1"}
{"target": "CA12", "observed": "enzyme activity", "mode": "inhibitor", "method": "stopped-flow", "quantity": "Ki", "result": "910 nM", "SMILES": "O=C(Oc1ccc(Br)cc1)c1ccc(=O)oc1"}
{"target": "Glutamate NMDA receptor; GRIN1/GRIN2B (GRIN1/GRIN2B, Homo sapiens, UniProt Q05586+Q13224)", "observed": "ion current", "mode": "agonist", "method": "two-electrode voltage clamp", "notes": "oocytes", "quantity": "EC50", "result": "0.32 µM", "SMILES": "NCC(=O)O"}
